# Source: ChEMBL document CHEMBL3045750, “New class of algicidal compounds and fungicidal activities derived from a chromene amide of Amyris texana” (2010)
# Active and inactive are the calls of the source. The calls are words filed in the database; no cut-off is given here.
# How the values were obtained:
# Colletotrichum fragariae = assay: Antifungal activity against Colletotrichum fragariae by TLC bioautography; type: functional, organism-based
# Botrytis cinerea [1] = assay: Fungicidal activity against Botryotinia fuckeliana assessed as growth inhibition at 100 uM after 72 hr by microbioassay; type: functional; conditions: read-out: GI
# Method in brief: (§1)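 Botrytis cinerea tested in a 96-well dose-response microbioassay alongside other fungal strains, after compounds were first screened by TLC bioautography against C. fragariae. Three concentrations were used (1.0, 10.0, 100.0 μM), with captan as positive standard. Growth inhibition was read 72 h after treatment.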
# Agrostis stolonifera = assay: Phytotoxic activity against Agrostis stolonifera var. Penncross at 0.1 to 1000 uM; type: functional, organism-based
# Method in brief: (§2)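 Germination phytotoxicity assay on lettuce (Lactuca sativa cv. Iceberg, dicot) and bent grass (Agrostis stolonifera cv. Pencross, monocot), with compounds tested across 0.1-1000 μM. Inhibition was scored visually on a 1-5 scale, where 1 is no inhibition and 5 is complete inhibition of germination.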
# Lactuca sativa = assay: Phytotoxic activity against Lettuce cv. Iceberg (lettuce) at 0.1 to 1000 uM; type: functional, organism-based; method in brief: as §2
# Cucumis sativus = assay: Phytotoxic activity against Cucumis sativus (cucumber) cotyledon disks assessed as electrolyte leakage; type: functional, organism-based
# Botrytis cinerea [2] = assay: Fungicidal activity against Botryotinia fuckeliana assessed as growth inhibition at 10 to 100 uM after 72 hr by microbioassay; type: functional, organism-based; method in brief: as §1
Structure (SMILES),Activity (Colletotrichum fragariae),inhibition of growth at 100 µM (Botrytis cinerea [1]) [%],Activity (Agrostis stolonifera),Activity (Lactuca sativa),Activity (Cucumis sativus),growth inhibition (GI) (Botrytis cinerea [2])
CC1(C)C=Cc2ccc(CO)cc2O1,Active,> 50,,,,
COC(=O)CCc1ccc(O)cc1,Active,,,,,
CC1(C)C=Cc2c(CO)cccc2O1,Active,,,,,
COc1cc(CCO)cc2c1OC(C)(C)C=C2,Active,,,,,
C#CC(C)(C)Oc1ccc(CC(=O)OC)cc1,Active,,,,,
C#CC(C)(C)Oc1ccc(CCC(=O)OC)cc1,Active,,,,,
COC(=O)c1ccc2c(c1)C=CC(C)(C)O2,Active,> 50,,,,
COc1cc(CCNC(C)C)cc2c1OC(C)(C)C=C2,inactive,,inactive,inactive,,
CC(C)NCc1ccc2c(c1)OC(C)(C)C=C2,inactive,,inactive,inactive,,
C#CC(C)(C)Oc1cccc(C(=O)OC)c1,Active,,,,,
C#CC(C)(C)Oc1ccc(C(=O)OC)cc1,Active,,,,,
CC1(C)C=Cc2cc(CCCO)ccc2O1,Active,> 50,,,,
COC(=O)CCc1ccc2c(c1)C=CC(C)(C)O2,Active,,,,,
CC(C)NCc1cccc2c1C=CC(C)(C)O2,inactive,,inactive,inactive,,
C#CC(C)(C)Oc1ccc(CC(=O)OCC)cc1OC,Active,,,,,
CC1(C)C=Cc2cc(CCN)ccc2O1,inactive,,inactive,inactive,,
CC1(C)C=Cc2cc(CCO)ccc2O1,Active,> 50,inactive,inactive,inactive,
COC(=O)c1ccc2c(c1)OC(C)(C)C=C2,Active,> 50,,,,
CC(C)CC(=O)N(C)CCc1ccc2c(c1)C=CC(C)(C)O2,,80,inactive,inactive,,
CC1(C)C=Cc2cc(CO)ccc2O1 [EULATACHROMENE],Active,30,,,inactive,
COC(=O)c1cccc2c1C=CC(C)(C)O2,Active,> 50,,,,
CNCCc1ccc2c(c1)C=CC(C)(C)O2,inactive,,inactive,inactive,,
CC(C)NCCCc1ccc2c(c1)C=CC(C)(C)O2,inactive,,inactive,inactive,,
COC(=O)Cc1ccc2c(c1)C=CC(C)(C)O2,Active,30,inactive,inactive,,
CC(C)NCc1ccc2c(c1)C=CC(C)(C)O2,inactive,,inactive,inactive,,
CCOC(=O)Cc1cc2c(c(OC)c1)OC(C)(C)C=C2,Active,,,,,
O=C1C2CC=CCC2C(=O)N1SC(Cl)(Cl)Cl (stereo unspecified),,,,,,Active
CC(C)NCCc1ccc2c(c1)C=CC(C)(C)O2,inactive,,inactive,inactive,inactive,
